Tests used:
[1] = Inhibition of pyrimethamine-resistant form-3 Plasmodium falciparum N51I, C59R, S108N, I164L, I150V, N182I, N201D mutant expressed in Escherichia coli BL21(DE3) by Michaelis-Menten based competitive inhibition assay
[2] = Inhibition of pyrimethamine-resistant form-1 Plasmodium falciparum N51I, C59R, S108N, I164L, D187A mutant expressed in Escherichia coli BL21(DE3) by Michaelis-Menten based competitive inhibition assay
[3] = Inhibition of WR99210-resistant form-3 Plasmodium falciparum N51I, C59R, N108T, I164L mutant expressed in Escherichia coli BL21(DE3) by Michaelis-Menten based competitive inhibition assay
[4] = Inhibition of WR99210-resistant form-1 Plasmodium falciparum I51N, C59R, N108S, I164L mutant expressed in Escherichia coli BL21(DE3) by Michaelis-Menten based competitive inhibition assay
[5] = Inhibition of Plasmodium falciparum DHFR QM template N51I, C59R, S108N, I164L mutant expressed in Escherichia coli BL21(DE3) by Michaelis-Menten based competitive inhibition assay
[6] = Inhibition of Plasmodium falciparum DHFR-TS QM template N51I, C59R, S108N, I164L mutant expressed in Escherichia coli BL21(DE3) by Michaelis-Menten based competitive inhibition assay
[7] = Inhibition of Plasmodium falciparum DHFR-TS QM template N51I, C59R, S108N, I164L mutant expressed in Escherichia coli BL21(DE3)
Method in brief: (§1)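 The recombinant enzyme was expressed in E. coli BL21(DE3) and purified by methotrexate-Sepharose affinity chromatography. Each reaction was started by adding 0.008 to 0.01 U of enzyme in the presence of varying inhibitor amounts. DHFR activity was read on a microplate spectrophotometer, and IC50 was taken from the inhibition data.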

[8] = Inhibition of WR99210-resistant form-A Plasmodium falciparum DHFR-TS I51N, C59R, N108S, L164I, D54N mutant expressed in Escherichia coli BL21(DE3); method in brief: as §1
[9] = Inhibition of Plasmodium falciparum DHFR QM template N51I, C59R, S108N, I164L mutant expressed in Escherichia coli BL21(DE3); method in brief: as §1
[10] = Inhibition of WR99210-resistant form-1 Plasmodium falciparum I51N, C59R, N108S, I164L mutant expressed in Escherichia coli BL21(DE3); method in brief: as §1
[11] = Inhibition of WR99210-resistant form-2 Plasmodium falciparum N51I, C59R, N108S, I164L mutant expressed in Escherichia coli BL21(DE3); method in brief: as §1
[12] = Inhibition of WR99210-resistant form-3 Plasmodium falciparum N51I, C59R, N108T, I164L mutant expressed in Escherichia coli BL21(DE3); method in brief: as §1
[13] = Inhibition of pyrimethamine-resistant form-1 Plasmodium falciparum N51I, C59R, S108N, I164L, D187A mutant expressed in Escherichia coli BL21(DE3); method in brief: as §1
[14] = Inhibition of pyrimethamine-resistant form-3 Plasmodium falciparum N51I, C59R, S108N, I164L, I150V, N182I, N201D mutant expressed in Escherichia coli BL21(DE3); method in brief: as §1
[15] = Inhibition of WR99210-resistant form-2 Plasmodium falciparum N51I, C59R, N108S, I164L mutant expressed in Escherichia coli BL21(DE3) by Michaelis-Menten based competitive inhibition assay
[16] = biological target: T1, Bifunctional dihydrofolate reductase-thymidylate synthase (Plasmodium falciparum (isolate 3D7), UniProt Q8I1R6, C59R/I164L/K96N/N51I/S108N); test: Inhibition of pyrimethamine-resistant form-2 Plasmodium falciparum N51I, C59R, S108N, I164L, K96N mutant expressed in Escherichia coli BL21(DE3) by Michaelis-Menten based competitive inhibition assay
T1 sequence (Q8I1R6 whole entry N51I/C59R/K96N/S108N/I164L): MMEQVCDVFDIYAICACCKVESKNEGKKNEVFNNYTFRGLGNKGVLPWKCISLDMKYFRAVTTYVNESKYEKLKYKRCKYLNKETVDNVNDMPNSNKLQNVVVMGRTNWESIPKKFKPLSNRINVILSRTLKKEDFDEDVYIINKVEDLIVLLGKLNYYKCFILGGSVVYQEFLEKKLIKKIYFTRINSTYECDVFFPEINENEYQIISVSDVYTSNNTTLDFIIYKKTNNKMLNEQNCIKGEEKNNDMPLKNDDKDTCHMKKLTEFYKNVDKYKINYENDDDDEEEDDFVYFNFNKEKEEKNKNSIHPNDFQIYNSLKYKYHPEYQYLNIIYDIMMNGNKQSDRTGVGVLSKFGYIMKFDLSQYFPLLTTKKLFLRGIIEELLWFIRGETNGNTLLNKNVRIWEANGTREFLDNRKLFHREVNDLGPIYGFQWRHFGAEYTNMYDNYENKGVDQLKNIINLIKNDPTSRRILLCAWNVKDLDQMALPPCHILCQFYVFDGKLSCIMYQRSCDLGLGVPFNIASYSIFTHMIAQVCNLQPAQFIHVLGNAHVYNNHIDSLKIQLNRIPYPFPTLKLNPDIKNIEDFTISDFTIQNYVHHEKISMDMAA

[17] = biological target: T1, Bifunctional dihydrofolate reductase-thymidylate synthase; test: Inhibition of pyrimethamine-resistant form-2 Plasmodium falciparum N51I, C59R, S108N, I164L, K96N mutant expressed in Escherichia coli BL21(DE3)

Structure (SMILES)	Ki [1]	Ki [2]	Ki [3]	Ki [4]	Ki [5]	Ki [6]	IC50 [7]	IC50 [8]	IC50 [9]	IC50 [10]	IC50 [11]	IC50 [12]	IC50 [13]	IC50 [14]	Ki [15]	Ki [16]	IC50 [17]
CCc1nc(N)nc(N)c1-c1ccc(Cl)cc1 [PYRIMETHAMINE]	1.07 nM	1.24 nM	15.5 nM	3.57 nM	1.9 nM	2.1 nM	170 nM	7200 nM	420 nM	90 nM	10 nM	1820 nM	870 nM	3470 nM	7.26 nM	–	–
CC1(C)N=C(N)N=C(N)N1OCCCOc1cc(Cl)c(Cl)cc1Cl	147 nM	514 nM	72.4 nM	8.09 nM	859 nM	209 nM	160 nM	40000 nM	50 nM	200 nM	60 nM	680 nM	50 nM	920 nM	17.6 nM	292 nM	90 nM
